Measurements from ChEMBL document CHEMBL4396943, “The tetrahydroxanthone-dimer phomoxanthone A is a strong inducer of apoptosis in cisplatin-resistant solid cancer cells” (Bioorg Med Chem, 2019).
Activity calls are given as the source filed them. The rule behind the calls is not given here.

Legend:
A2780 [1] = assay: Induction of apoptosis in human A2780 cells assessed as depolarization of mitochondrial membrane potential incubated for 1 hr by TMRE staining based flow cytometry; type: functional, cell-based
Outline: (§1)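 Cells seeded overnight; complete medium swapped for FBS-free medium just before treatment to avoid TMRE ester cleavage. Exposure to PXA for 1 h, 2 h or 24 h. TMRE staining 20 min, cells collected by trypsinisation, ΔΨm read by flow cytometry. Medium served as negative control, 20 µM CCCP as positive control. Mean ± SEM reported.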

A2780cisR [2] = assay: Cell cycle arrest in human A2780cisR cells assessed as accumulation at G1 phase incubated for 24 hrs by propidium iodide staining based flow cytometry; type: functional
Outline: (§2)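 After 24 h exposure, cells washed in ice-cold PBS. About 2 million cells fixed in cold 70% ethanol at −20 °C for at least 24 h. Stained with 0.1% Triton X-100, 200 µg/ml RNase A and 20 µg/ml propidium iodide in PBS, 15 min at 37 °C in the dark. DNA content read by flow cytometry with doublet discrimination. Medium as untreated control, paclitaxel as G2/M control. Three independent experiments.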

J82 [3] = assay: Cell cycle arrest in cisplatin resistant human J82 cells assessed as accumulation at G1 phase at 10 uM incubated for 24 hrs by propidium iodide staining based flow cytometry (reference value: 78.1%); type: functional; outline: as §2
A2780 [4] = assay: Antiproliferative activity against human A2780 cells assessed as reduction in cell viability incubated for 24 hrs by MTT assay; type: functional, cell-based; conditions: A2780, 24 h
Outline: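 Cells seeded overnight in 96-well plates, then exposed to increasing concentrations (compound dissolved in DMSO, diluted in medium) for the stated time. MTT (5 mg/ml in PBS) added for 15 min, formazan dissolved in DMSO, absorbance read at 544 nm minus 690 nm background. IC50 = concentration giving 50% signal decrease. At least three independent experiments in triplicate.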

J82 [5] = assay: Cell cycle arrest in human J82 cells assessed as accumulation at G1 phase at 5 uM incubated for 24 hrs by propidium iodide staining based flow cytometry (reference value: 69.6%); type: functional; outline: as §2
J82 [6] = assay: Cell cycle arrest in cisplatin resistant human J82 cells assessed as accumulation at G1 phase at 1 uM incubated for 24 hrs by propidium iodide staining based flow cytometry (reference value: 78.1%); type: functional; outline: as §2
A2780 [7] = assay: Potency index, ratio of cisplatin IC50 to compound IC50 for antiproliferative activity in human A2780 cells assessed as reduction in cell viability incubated for 72 hrs by MTT assay; type: functional
Outline: (§3)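 Cells seeded in 96-well plates overnight, exposed 72 h to increasing concentrations. MTT (5 mg/ml) added for 15 min, formazan dissolved in DMSO, absorbance read at 544 nm with 690 nm background subtracted. IC50 is the concentration reducing signal by 50%. Three independent experiments in triplicate. CisR sublines made by weekly intermittent cisplatin exposure for 24–30 weeks.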

A2780cisR [8] = assay: Induction of apoptosis in human A2780cisR cells assessed as nuclear condensation by measuring reduced size and increased intensity of nuclei at 10 uM incubated for 24 hrs by hoechst 33342 staining based fluorescence microscopy; type: functional, cell-based
K562 = assay: Potency index, ratio of cisplatin IC50 to compound IC50 for antiproliferative activity in human K562 cells assessed as reduction in cell viability incubated for 72 hrs by MTT assay; type: functional; outline: as §3
A2780 [9] = assay: Induction of apoptosis in human A2780 cells assessed as depolarization of mitochondrial membrane potential afer 24 hrs by TMRE staining based flow cytometry; type: functional, cell-based
Outline: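 Cells seeded overnight; medium switched to FBS-free just before treatment to avoid TMRE ester cleavage. Exposure 1 h, 2 h or 24 h, then TMRE staining for 20 min. Cells trypsinized, centrifuged at 4 °C and read by flow cytometry. Medium as negative control, 20 µM CCCP as positive control. […]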

A2780 [10] = assay: Induction of apoptosis in human A2780 cells assessed as increase in activation of caspase 3/7 at 10 uM incubated for 24 hrs by hoechst 33342 staining based fluorescence microscopy (reference value: 1.4%); type: functional
J82 [11] = assay: Cell cycle arrest in cisplatin resistant human J82 cells assessed as accumulation at G1 phase at 5 uM incubated for 24 hrs by propidium iodide staining based flow cytometry (reference value: 78.1%); type: functional; outline: as §2
J82 [12] = assay: Induction of apoptosis in human J82 cells assessed as nuclear condensation by measuring reduced size and increased intensity of nuclei at 50 uM incubated for 24 hrs by hoechst 33342 staining based fluorescence microscopy; type: functional, cell-based
CAL-27 = assay: Potency index, ratio of cisplatin IC50 to compound IC50 for antiproliferative activity in human CAL27 cells assessed as reduction in cell viability incubated for 72 hrs by MTT assay; type: functional; outline: as §3
A2780 [13] = assay: Effect on ROS generation in human A2780 cells at 316 nM incubated for 18 hrs by H2DCFDA staining based flow cytometry; type: functional, cell-based
Outline: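 Cells plated in 24-well plates (about 150,000/well) overnight, then exposed 18 h. Washed and moved to phenol red-free, serum-free RPMI-1640, then loaded with 10 µM H2DCF-DA for 30 min at 37 °C in the dark. One aliquot read directly, the other after 250 µM H2O2 for 1 h at 37 °C. DCF fluorescence read by flow cytometry. Three independent experiments.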

A2780cisR [14] = assay: Induction of apoptosis in human A2780cisR cells assessed as depolarization of mitochondrial membrane potential at 1 uM incubated for 2 hrs by TMRE staining based flow cytometry; type: functional; outline: as §1
A2780cisR [15] = assay: Induction of apoptosis in human A2780cisR cells assessed as accumulation in subG1 phase at 1 uM incubated for 24 hrs by propidium iodide staining based flow cytometry relative to control; type: functional
Outline: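 About 100,000 cells/well plated; after one day, treated 24 h. Cells lysed in hypotonic buffer (0.1% sodium citrate, 0.1% Triton X-100, 100 µg/ml propidium iodide) and kept overnight at 4 °C in the dark. Sub-G1 fraction measured by flow cytometry. Medium as control, cisplatin as positive control.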

KYSE-510 = assay: Potency index, ratio of cisplatin IC50 to compound IC50 for antiproliferative activity in human KYSE-510 cells assessed as reduction in cell viability incubated for 72 hrs by MTT assay; type: functional; outline: as §3
A2780 [16] = assay: Induction of apoptosis in human A2780 cells assessed as depolarization of mitochondrial membrane potential at 1 uM incubated for 2 hrs by TMRE staining based flow cytometry; type: functional; outline: as §1
HCT-116 = assay: Potency index, ratio of cisplatin IC50 to compound IC50 for antiproliferative activity in human HCT116 cells assessed as reduction in cell viability incubated for 72 hrs by MTT assay; type: functional; outline: as §3
A2780cisR [17] = assay: Induction of apoptosis in human A2780cisR cells assessed as depolarization of mitochondrial membrane potential incubated for 2 hrs by TMRE staining based flow cytometry; type: functional, cell-based; outline: as §1
J82 [18] = assay: Induction of apoptosis in cisplatin resistant human J82 cells assessed as increase in activation of caspase 3/7 at 30 uM incubated for 24 hrs by hoechst 33342 staining based fluorescence microscopy (reference value: 0.5%); type: functional
[19] = Potency index, ratio of cisplatin IC50 to compound IC50 for antiproliferative activity in human Cal27CisR cells assessed as reduction in cell viability incubated for 72 hrs by MTT assay; type: functional; outline: as §3

For `CC(=O)OC[C@]12Oc3c(-c4ccc(O)c5c4O[C@@]4(COC(C)=O)C(=C(O)C[C@@H](C)[C@H]4OC(C)=O)C5=O)ccc(O)c3C(=O)C1=C(O)C[C@@H](C)[C@H]2OC(C)=O` [PHOMOXANTHONE A], the Activity (A2780 [1]) was “Dose-dependent effect”, the IC50 (A2780 [1]; A2780, 1 h) was 1010 nM and the Activity (A2780cisR [2]) was “Dose-dependent effect”. For the same compound, the Activity (J82 [3]) was 81.2%, the IC50 (A2780 [4]; read-out: IC50) was 1440 nM and the IC50 (A2780 [4]; read-out: pIC50 (converted)) was 1450 nM. For the same compound, the Activity (J82 [5]) was 68%, the Activity (J82 [6]) was 76.3% and the “Ratio IC50” value (A2780 [7]) was 7. The Activity (A2780cisR [8]) was “Active”, the “Ratio IC50” value (K562) was 5 and the Activity (A2780 [9]) was “Dose-dependent effect”. The Activity (A2780 [10]) was 83%, the Activity (J82 [11]) was 79.3% and the Activity (J82 [12]) was “Active”. The “Ratio IC50” value (CAL-27) was 2 - 10, the Activity (A2780 [13]) was “inactive” and the Activity (A2780cisR [14]) was 50%. For the same compound, the Activity (A2780cisR [15]) was 70%, the “Ratio IC50” value (KYSE-510) was 2 - 10 and the Activity (A2780 [16]) was 50%. The “Ratio IC50” value (HCT-116) was 2 - 10, the Activity (A2780cisR [17]) was “Dose-dependent effect” and the IC50 (A2780cisR [17]) was 860 nM. For the same compound, the Activity (J82 [18]) was 90% and the “Ratio IC50” value [19] was 2 - 10.
